HSF-1 act: increases HSF-1 driven luciferase reporter signal | NIH3T3-HGL HSF-1 luciferase reporter, MG132, 8 h; 100% = twice DMSO control signal | hit rate 1.7% among 300,000 | activation, % at 9 µM;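 active = mean replicate activation of at least 50% with a set share of replicates each reaching 50%; inconclusive = only one of those two conditions met; inactive = mean below 50% and too few replicates reaching it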
T cruzi inh: T. cruzi replication inhibition | T. cruzi beta-gal in NIH3T3, luminescence, 90 h | inhibition, % (concentration not given with the values) | hit rate 1.4% among 300,000 | AID 1885;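 active = mean inhibition across valid replicates above about 55%, limit read from the data; inconclusive = mean below that limit but half or more replicates reach it; inactive = mean below it, under half of replicates reach it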;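 note: signal also drops with host cell toxicity which is not excluded here; higher percent means less beta-gal luminescence so fewer parasites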
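System: Mouse NIH/3T3 fibroblasts infected with β-gal-expressing T. cruzi Tulahuen C4 | Quantity: NIH/3T3 cells, 5,000 per well | Reagent: 5000 reporter trypomastigotes per well | Dosing: Compound pinned at 50 nL/well, DMSO | Schedule: 3 h host attachment, then at least 90 h co-culture | Detection: GalScreen luminescence, 60 min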
L major viab: inhibitors of Leishmania major promastigote growth; Leishmania major promastigotes, resazurin fluorescence viability; inhibition, % at 10 µM; hit rate 9% among 200,000; AID 1063; in the data active = inhibition above about 50%;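 note: promastigotes grown with compound for 44 hours at 28 °C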
HSF1 inh: HSF1 inhibition. NIH3T3-HGL HSE-luciferase, MG132-induced, luminescence 8 h; active compounds read low. activity change, negative = inhibition, % at 7.5 µM (by protocol). hit rate 0.77% among 300,000;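 active = more than half of replicate wells show activity change below -50%, luminescence cut by over half; inconclusive = some wells, but at most half, below -50%; inactive = no replicate well below -50%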;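 note: luciferase reports HSF-1 transcriptional activity via heat shock element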
Hsp70 act: Hsp70 transcriptional activation, primary screen; HeLa Hsp70 promoter luciferase reporter, luminescence; scaled: vehicle 0, proteasome-inhibitor control 100%; activation, % at 10 µM; hit rate 0.04% among 200,000; AID 1203;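 active = activation above the mean across all tested compounds plus 3 SD, cutoff set per campaign, cut at about 5.5% in these data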
Hits are given with their value; . = inactive; ? = inconclusive; / = not tested or not shown. The entries come from a sample that favours hits as a whole.

SMILES	HSF-1 act	T cruzi inh	L major viab	HSF1 inh	Hsp70 act
Cc1ccc(C)c(NC(=O)C2CC(O)CN2C(=O)OCc2ccccc2)c1 (configuration not stated)	.	.	.	.	.
COc1ccc(C2c3ccc4ccccc4c3Oc3ncn(CCN4CCOCC4)c(=N)c32)cc1 (configuration not stated)	.	.	100.4	.	.
C1=CC2CC1CC2CN1CCN(Cc2ccccc2)CC1 (configuration not stated)	.	.	95.0	.	.
CCOC(=O)C(Oc1ccc2c(-c3ccc(OC)cc3)cc(=O)oc2c1C)c1ccccc1 (configuration not stated)	.	.	100.3	.	.
Cn1ccc(C(=O)Nc2cccnc2Cl)n1	.	.	/	.	/
Cc1cc(C)c(O)c(N)c1	/	/	.	/	.
Cc1cc(C)n(-c2nc(SCCN(C)C)c3c4c(sc3n2)COC(C)(C)C4)n1	.	64.6	100.6	.	.
Cc1cc(OCc2cc(C(=O)N(C)C3CCOC3)no2)cc(C)c1Cl (configuration not stated)	63.8	.	/	.	/
COc1cccc(/C=C/C(=O)NNC(=O)CCN2CCN(Cc3ccccc3)CC2)c1	.	.	/	.	/
COc1ccc(S(=O)(=O)n2nc(C)cc2C)c(C)c1C	.	.	50	.	.
O=C(N/N=C/c1ccc2cccc(OCc3ccccc3)c2n1)c1ccc(Cl)cc1	.	.	68.4	.	.
CCCCN1C2=C(C(=O)CCC2)C(c2ccc(Cl)c(Cl)c2)C2=C1c1ccccc1C2=O (configuration not stated)	.	.	.	.	.
CC(=O)CC1(OC(C)=O)C(=O)N(C)c2ccccc21 (configuration not stated)	.	.	97.1	.	.
Cc1[nH]c(N=Nc2ccccc2)nc1N=Nc1ccccc1	.	65	/	.	/
Cn1c(=O)c2c(nc(N/N=C/c3ccc(OC(=O)c4ccco4)cc3)n2Cc2ccc(F)cc2)n(C)c1=O	56	.	.	.	.
O=C1CC(N2CCC(c3nc4ccccc4[nH]3)CC2)C(=O)N1c1ccccc1F (configuration not stated)	177.4	.	.	.	.
Cc1ccc(S(=O)(=O)N2CCOC2CNC(=O)C(=O)NCCCN2CCOCC2)cc1 (configuration not stated)	.	.	/	.	/
CCOc1ccc(NC(=O)c2c(N)n(C)c(=O)[nH]c2=O)cc1	.	.	/	.	/
CCNC(=S)Nc1ccc(Cc2nc3ccccc3[nH]2)cc1	.	.	/	.	/
COc1ccc(OC)c(Nc2nc(-c3sc(NC(=O)CC(C)C)nc3C)cs2)c1	.	.	81	.	.
C=CCc1ccccc1OCC(O)CN1CCN(c2ccc(C)cc2)CC1 (configuration not stated)	.	.	69	.	.
Cc1ccc(/C=C2\C(=O)Nc3ccccc32)o1	.	.	99	.	.
Clc1cccc(OCCCCN2CCCCC2)c1	.	.	/	.	/
O=C(COC(=O)c1ccccc1)c1ccc(Br)cc1	58	.	.	.	.
COC(=O)c1ccc(/C=N/Nc2nc(N3CCCCC3)nc(N3CCCCC3)n2)cc1	.	.	78	.	.
SMILES	HSF-1 act	T cruzi inh	L major viab	HSF1 inh	Hsp70 act
CCCS(=O)(=O)N1CCN(CC2CC=CCC2)CC1 (configuration not stated)	.	.	76	.	.
O=C(O)CSc1cc(C(=O)c2ccccc2O)cn2c(=O)c3c4c(sc3nc12)CCCC4	.	.	/	.	/
CCN1/C(=C/C(C)=C/c2sc3ccccc3[n+]2CC)Sc2ccccc21	.	.	100	.	.
COc1ccnc(Oc2ccc(F)cc2)c1C(=O)N/C=N/OCc1ccccc1	.	.	.	.	.
COc1cccc(CCNC(=O)C2CCC(=O)N(C3CC3)C2)c1OC (configuration not stated)	59	.	/	.	/
Cc1ccc(SCc2cc(=O)[nH]c(N3CCN(Cc4ccccc4)CC3)n2)cc1	.	.	.	.	.
CS(=O)(=O)c1nc(-c2ccccc2)cc(C(F)(F)F)n1	.	65.1	.	-97.7	.
CNc1[nH]c(=O)[nH]c(=O)c1N=Nc1cc(Cl)ccc1Cl	.	.	/	.	/
c1ccc2c(Nc3nc(-c4ccncc4)nc4ccccc34)cccc2c1	.	.	/	-86.8	/
CSc1nnc(SCC2=NNC(=O)SC2)s1	.	.	.	.	.
CC(C)c1onc(C(=O)NCc2ccccc2)c1[N+](=O)[O-]	.	.	.	.	.
COc1ccc(CNC(=O)c2ccc(CS(=O)(=O)c3ccc(Br)cc3)o2)cc1	.	.	/	-68.2	/
Cc1cc2c(cc1C)CSC(c1ccc3ccccc3c1O)SC2	.	.	.	.	.
O=C(CNC(=O)c1ccc(Cl)cc1Cl)OCCCn1c(=O)[nH]c2ccccc21	.	.	/	.	/
CCCCCN(C(=O)CCC(=O)OCc1cc(C)ccc1C)c1c(N)n(CCCC)c(=O)[nH]c1=O	.	.	/	.	/
Cc1cccc(/C=C(\C(=O)C(=O)O)c2ccc3ccccc3n2)c1	.	.	.	.	.
COc1ccc(-n2c3c(cc(C(=O)NNc4ccccc4C)c2=O)C(=O)CC(C)(C)C3)cc1	.	.	.	.	.
Cc1cc(C)cc(NC(=O)CN2CCC(NC(=O)Cc3ccccc3)CC2)c1	.	.	.	.	.
COc1ccccc1NC(=S)NCCN1CCOCC1	.	.	.	.	.
COc1cc(OC)c(NS(=O)(=O)c2cccc(C(=O)OCC(=O)NCC3CCCO3)c2)cc1Cl (configuration not stated)	.	.	80	.	.
CCN(CC)C(=O)CSc1nc2c(sc(=S)n2-c2ccc(C)cc2C)c(=O)[nH]1	.	.	/	.	/
C=C(C)COc1ccc2c(C)c(CC(=O)OC)c(=O)oc2c1C	/	/	58.2	/	.
Cc1cc(NC(=S)N(Cc2ccc(Cl)cc2)Cc2ccc(C(=O)O)cc2)ccc1Cl	80.1	.	.	.	.
